A short description of series [1]: melting temperature; fluorescence melt of hairpins on a sequencing array, two-state fit, raised by 9.35 °C to match UV melts. The following applies: sodium 0.088 M. The method in brief:
(§1)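 Folding enthalpy and melting temperature were estimated with bootstrapped two-state fits and combined across four replicates by inverse-variance weighting, with fitted temperatures raised by 9.35 °C to match UV melts. The data were Cy3 fluorescence of library hairpins, with annealed Cy3 and quencher oligos, on a sequenced MiSeq flow cell in 50 mM Na-HEPES pH 8.0, 25 mM NaCl, imaged in 2.5 °C steps up to 60 °C and normalised to pre-quench Cy3 and control constructs.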

The nature of series [2]: folding enthalpy; higher = less favourable; fluorescence melt of hairpins on a sequencing array, two-state fit. The conditions noted are these: sodium 0.088 M. The method in brief:
as §1

The source of these data is the array DNA melting data of Ke et al. (doi:10.1101/2024.01.08.574731).

Turning to GACGAAGGAAACTCCGTC ((((.((....)).)))), the Tm in series [1] was 37.7 °C. Besides, the folding enthalpy in series [2] was -26.2 kcal/mol.

In the case of GACGACCGAAAGGTGGTC (((.(((....))).))), the Tm in series [1] was found to be 56 °C. The folding enthalpy in series [2] is -34.8 kcal/mol.

GACGACCGAAAGGTTGTC (((.(((....))).))): in series [1], the Tm was determined as 63.4 °C. The folding enthalpy in series [2] is -42.3 kcal/mol.

On to GACGACGAAAGTCCGTC ((((((....))).))), for which the Tm in series [1] is 53.4 °C. Also, the folding enthalpy in series [2] is -29.9 kcal/mol.

Consider GACGACGAAAGTCCTGTC ((((((....)))..))), for which the Tm in series [1] was determined as 31.4 °C. Also, in series [2], the folding enthalpy was -16.4 kcal/mol.

For the sequence GACGACGAAAGTCGAGTC ((((((....)))..))), the Tm in series [1] turned out to be 39.7 °C. Further, the folding enthalpy in series [2] is -10.5 kcal/mol.

Take GACGACGAAAGTCGGTC ((((((....))).))): the Tm in series [1] was 60.3 °C. The folding enthalpy in series [2] was -12.2 kcal/mol.

Turning to GACGACGAAAGTCTGTC ((((((....))).))), in series [1], the Tm amounted to 51.4 °C. For the same sequence, the folding enthalpy in series [2] is -24.4 kcal/mol.

On to GACGACGGAAACGCCGTC ((((.((....)).)))), for which the Tm in series [1] came out at 56.4 °C. Moreover, in series [2], the folding enthalpy was -31.4 kcal/mol.

Regarding GACGACGGAAACGTCATC ((.((((....)))).)), in series [1], the Tm was 38.8 °C. In series [2], the folding enthalpy was -15.7 kcal/mol.

On to GACGAGACGAAAGTCGTC (((..(((....)))))), for which, in series [1], the Tm came to 49 °C. Moreover, in series [2], the folding enthalpy was -13.8 kcal/mol.

Turning to GACGAGCCGAAAGGCGTC (((..(((....)))))), the Tm in series [1] turned out to be 42.3 °C. Further, in series [2], the folding enthalpy is -8.53 kcal/mol.

Turning to GACGAGCGAAAGCTGGTC (((.(((....))).))), in series [1], the Tm stood at 54.8 °C. Moreover, the folding enthalpy in series [2] was -31.2 kcal/mol.

GACGAGCGAAAGCTTGTC (((.(((....))).))): in series [1], the Tm worked out at 61.2 °C. For the same sequence, the folding enthalpy in series [2] was -36.8 kcal/mol.

Turning to GACGAGGAAACTCGTC ((((((....)))))), the Tm in series [1] worked out at 61.2 °C. Further, the folding enthalpy in series [2] is -41.1 kcal/mol.

Take GACGATGGAAACACCGTC ((((.((....)).)))): in series [1], the Tm was found to be 45.4 °C. Besides, the folding enthalpy in series [2] is -29.6 kcal/mol.

With GACGATGGAAACATCGCC (.(((((....))))).), the Tm in series [1] turned out to be 47.3 °C. In addition, the folding enthalpy in series [2] was -17.9 kcal/mol.

On to GACGCACGAAAGTGAGTC (((.(((....))).))), for which the Tm in series [1] amounted to 60 °C. Also, the folding enthalpy in series [2] was -40 kcal/mol.

GACGCACGAAAGTGGGTC (((.(((....))).))): in series [1], the Tm was 63.9 °C. Moreover, in series [2], the folding enthalpy was -35.3 kcal/mol.

Turning to GACGCACGAAAGTGGTC (((.(((....)))))), in series [1], the Tm was 51.7 °C. The folding enthalpy in series [2] was -16.9 kcal/mol.

On to GACGCCCGAAAGGGGTC (((.(((....)))))), for which, in series [1], the Tm came to 55.6 °C. For the same sequence, the folding enthalpy in series [2] was -17.1 kcal/mol.

As for GACGCCCGAAAGGGTGTC (((.(((....))).))), in series [1], the Tm stood at 69.3 °C. Further, the folding enthalpy in series [2] was -35.5 kcal/mol.

For GACGCCGAAAGGCAGGTC ((((((....)))..))), in series [1], the Tm was found to be 52.1 °C. For the same sequence, in series [2], the folding enthalpy was -16.2 kcal/mol.

Turning to GACGCCGAAAGGCAGTC ((((((....))).))), the Tm in series [1] amounted to 63.7 °C. Moreover, the folding enthalpy in series [2] is -18.2 kcal/mol.

On to GACGCCGAAAGGCGGTC ((((((....))).))), for which the Tm in series [1] turned out to be 64.9 °C. Besides, in series [2], the folding enthalpy is -9.77 kcal/mol.

For GACGCCGAAAGGCTTGTC ((((((....)))..))), in series [1], the Tm was 41.1 °C. The folding enthalpy in series [2] is -13.5 kcal/mol.

For the sequence GACGCCGGAAACGGCATC ((.((((....)))).)), in series [1], the Tm worked out at 43.4 °C. Besides, in series [2], the folding enthalpy is -11.4 kcal/mol.

For GACGCGGGAAACCGCACC (..((((....))))..), in series [1], the Tm came to 32.2 °C. Besides, the folding enthalpy in series [2] is -8.05 kcal/mol.

Turning to GACGCGGGAAACCGCGCC (.(((((....))))).), the Tm in series [1] was 55 °C. Moreover, the folding enthalpy in series [2] was -11.8 kcal/mol.

Consider GACGCTGGAAACAACGCC (.((.((....)).)).), for which the Tm in series [1] was determined as 28.2 °C. Also, the folding enthalpy in series [2] is -12.6 kcal/mol.

Consider GACGGACGAAAGTCGGTC (((.(((....))).))), for which the Tm in series [1] is 58.1 °C. Also, the folding enthalpy in series [2] is -35.2 kcal/mol.

For the sequence GACGGAGGAAACTCCACC (..((((....))))..), the Tm in series [1] came to 26.4 °C. For the same sequence, the folding enthalpy in series [2] was -10.4 kcal/mol.

As for GACGGAGGAAACTCCGTC (((((((....))))))), the Tm in series [1] was determined as 67.8 °C. Further, the folding enthalpy in series [2] was -36.1 kcal/mol.

On to GACGGAGGAAACTTCGTC ((((.((....)).)))), for which the Tm in series [1] was 49.6 °C. Also, in series [2], the folding enthalpy was -42.1 kcal/mol.

For GACGGCCGAAAGGCAGTC (((.(((....))).))), the Tm in series [1] was determined as 68.8 °C. Also, in series [2], the folding enthalpy was -26.2 kcal/mol.

In the case of GACGGCGAAAGCCAAGTC ((((((....)))..))), the Tm in series [1] worked out at 49 °C. For the same sequence, the folding enthalpy in series [2] was -18.5 kcal/mol.

As to GACGGCGAAAGCCACGTC ((((((....)))..))), the Tm in series [1] was 49.8 °C. The folding enthalpy in series [2] is -15.3 kcal/mol.
